# The list is not random: actives were taken first. Their share in the collection is about 3.7%.
# KCC2 mod – modulates chloride dependent transport by human KCC2 | KCC2 cells, thallium flux FluoZin-2 fluorescence | B-score of Tl+ flux slope (higher = more flux/activation; lower = inhibition) at 10 µM | AID 1456 | Q9H2X9 | actives 2.2% (n = 190,000);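 active means thallium flux slope and its plate-corrected score both differing from the plate sample mean at a set confidence after two filtering rounds, in either direction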;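 further: slope of fluorescence scaled to starting intensity during 10 to 20 s after thallium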
# ROMK primary – modulates human ROMK potassium channel activity; AID 1918; Tet-inducible ROMK, thallium flux fluorescence; actives lie on both sides; actives 2% (n = 130,000); B-score at 10 µM; P48048;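 active means signal ratio slope over the read window, or its plate-corrected B-score, at least 3 SD from the plate mean, either direction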;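 further: B-score of the F/F0 ratio slope over 7 to 12 s after thallium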
# PKD1 kinase inh – inhibitors of human PKD1 kinase; PKD1 kinase fluorescence polarization assay; inhibition, % (no concentration beside the values); actives 0.056% (n = 200,000); Q15139; in the data active means inhibition above about 50%
# Arbovirus anti – antivirals against arbovirus infection | arbovirus infection cell-based antiviral screen | inhibition, % at 10 µM | actives 0.37% (n = 200,000); in the data active means inhibition above about 30%
# MDM2 E3 inh – Mdm2 E3 ligase (human) inhibition. Q00987. cell-based MDM2 ubiquitination luciferase reporter, 2 h; 0 = plate control, 100 = twice control, blank-subtracted. signal enhancement, % at 5 µM. actives 0.11% (n = 210,000). AID 1230;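 active means signal enhancement of 30% or more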;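 further: luminescence tracks abundance of the self-degrading MDM2-luciferase fusion protein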
#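 System: stable MDM2–luciferase fusion reporter cells / Input: 2000 cells seeded into each well / Schedule: 4 h settle plus 2 h compound, 37 °C / Compound: single-point 5 µM / Buffer or medium: cells held in DMEM / Benchmarks: control and blank well means / Evaluation: percent signal gain over controls, blank-subtracted / Measured by: luciferase luminescence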
# m-calpain inh – blocks pig calpain II enzyme activity; inhibition, % at 16 µM; actives 0.37% (n = 220,000); purified calpain II, fluorogenic peptide substrate, 30 min; AID 1236;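 active means inhibition above about 50%, limit read from the data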
# PKD FP artifact – interferes with fluorescence polarization in PKD inhibitor counter-screen; shares compounds with PKD1 kinase inh; inhibition, % at 10 µM; 85 tested, under 10 active; PKD1 FP assay interference counter-screen; AID 1315; call rule not given here
# Starred values were filed as active, the others as inactive; i = inactive; x = not tested or not shown.
SMILES,KCC2 mod,ROMK primary,PKD1 kinase inh,Arbovirus anti,MDM2 E3 inh,m-calpain inh,PKD FP artifact
NC(=S)n1[nH]c(-c2ccc([N+](=O)[O-])cc2)c(N=Nc2ccc(O)cc2)c1=O,x,0.0068,5,-20,-8,-42,x
O=C(Nc1ccccc1)ON=C1c2ccccc2-c2ccccc21,-2,x,51*,4,-11,14,4
Clc1ccccc1-c1nnc2sc(-c3ccco3)nn12,-2.4,-0.46,17,-8,5,-7,x
NC(=O)CSc1nc2ccccc2n1Cc1ccccc1,0.72,-1.5,1,-11,x,-3,x
COc1ccccc1C1CCN(c2ccc([N+](=O)[O-])c(OC)c2)CC1,-1.3,x,x,x,2,12,x
COc1ccc2nc3sc(C(=O)NCCCN4CCc5ccccc5C4)cc3cc2c1,0.63,-0.21,56*,-1,-11,-30,-17
CCN(C1CCCCC1)S(=O)(=O)c1cc(C)ccc1OC,-0.4,-1.6,-9,0,12,4,x
CCN1/C(=C/C(C)=O)Sc2ccc(OC)cc21,-0.11,x,78*,-9,-1,11,-14
COc1ccc(C2C(C(=O)c3cccs3)=C(O)C(=O)N2c2nncs2)cc1 (stereo unspecified),x,-1.2,67*,3,-7,-26,34
Nc1cc([N+](=O)[O-])ccc1N1C(=O)CCCC1=O,1.4,x,x,x,-13,21,x
CNC(=O)Nc1ccccc1C(=O)Nc1ccccc1,0.54,x,x,x,-5,-6,x
Cn1c(=O)[nH]c(=O)c2c1nc(NC1CCCCC1)n2CC(=O)NC1CCCCC1,-0.97,x,101*,3,-3,-19,-24
CSc1nnc2c(n1)OC=Nc1ccc(Br)cc1-2,0.25,0.45,x,x,-8,-7,x
Cc1cc(C)c2c(c1)/C(=N\N=c1\sc3ccccc3n1C)C(=O)N2,-2,x,x,x,x,-87,x
COc1cccc(/C=C2\SC(=O)NC2=O)c1OCc1ccc(C(=O)O)cc1,-0.19,0.66,-11,13,-6,-22,x
O=C(NNC1=C(C(=O)C(F)(F)F)CCC1)c1ccc(Cl)cc1,1.9,x,2,-17,-9,-21,x
Cc1nn2c(-c3ccccc3)c(-c3ccccc3)nc2[nH]c1=O,-2.5,x,-17,32*,-11,-282,x
Cc1ccn2c(NC(C)(C)C)c(-c3cccs3)nc2c1,-1.1,0.17,-4,10,x,i,x
O=C(Nc1ccc(CN2CCOCC2)cc1)c1ccc(-c2cccc(Cl)c2)o1,x,x,86*,-35,-19,-49,-16
CCOC(=O)c1[nH]c2cc(OC)c(OC)cc2c1NC(=O)CN1CCN(C)CC1,x,0.11,76*,10,6,i,-2
NC(=NCCc1c[nH]c2ccccc12)NS(=O)(=O)c1cc(F)ccc1F,-0.00068,-0.71,52*,11,-3,2,-15
CCOC(=O)c1c(C)n(C)c2cc(Br)c(OC)cc12,-0.047,-0.84,-5,-8,-2,20,x
O=S(=O)(c1cccc2cnccc12)N1CCCNCC1,-0.037,x,104*,11,x,-21,-5
C=CCn1c(SC(C)C(=O)NCc2ccc3c(c2)OCO3)nnc1C1CCCCC1 (stereo unspecified),-0.69,x,97*,1,-15,28,-5
O=C(NC1CCCC1)c1cc(COc2ccc3ncccc3c2)on1,0.39,x,x,x,-28,-9,x
COCC(C)n1c(C)cc(C(=O)COC(=O)c2nc3nc(C)cc(C)n3n2)c1C (stereo unspecified),x,0.49,98*,2,-2,-10,-6
Cc1ccc(C)c(N2C(=O)c3ccc(C(=O)OCC(=O)c4c(N)n(C)c(=O)n(C)c4=O)cc3C2=O)c1,0.31,x,10,-3,-3,-8,x
CCOc1ccccc1N1CN(C2CCCCC2)CNC1=S,0.95,x,x,x,-3,-16,x
CCOC(=O)N1CCN(c2cc(NCCC(=O)O)c3c4c(onc24)-c2ccccc2C3=O)CC1,-2.8,x,56*,6,-18,-58,14
